Assay results reported in ChEMBL document CHEMBL1255347, “Multiclonal outbreak of Klebsiella pneumoniae producing extended-spectrum beta-lactamase CTX-M-2 and novel variant CTX-M-59 in a neonatal intensive care unit in Brazil” (2008).
Converted amounts (≈) assume the structure as drawn.

Key:
[1] = tested on: Klebsiella pneumoniae; test: Antimicrobial activity against CTX-M-2 producing Klebsiella pneumoniae with PFGE pulsotype A by Etest; format: functional
Summary of the method: (§1)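 Clinical K. pneumoniae isolates from a neonatal ICU outbreak near São Paulo were typed by XbaI PFGE using Tenover criteria. Cultures were grown in LB broth at 37°C. Etest MICs followed the manufacturer's instructions, with cefotaxime and ceftazidime each tested with and without clavulanic acid.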

[2] = tested on: Klebsiella pneumoniae; test: Antimicrobial activity against CTX-M-2 producing Klebsiella pneumoniae with PFGE pulsotype B by Etest; format: functional; summary of the method: as §1
[3] = tested on: Klebsiella pneumoniae; test: Antimicrobial activity against CTX-M-59 producing Klebsiella pneumoniae with PFGE pulsotype C by Etest; format: functional
[4] = tested on: Klebsiella pneumoniae; test: Antimicrobial activity against SHV-5 producing Klebsiella pneumoniae with PFGE pulsotype D by Etest; format: functional; summary of the method: as §1
[5] = tested on: Klebsiella pneumoniae; test: Antimicrobial activity against CTX-M-59 producing Klebsiella pneumoniae with PFGE pulsotype E by Etest; format: functional
[6] = tested on: Klebsiella pneumoniae; test: Antimicrobial activity against CTX-M-2 producing Klebsiella pneumoniae with PFGE pulsotype F by Etest; format: functional
[7] = tested on: Klebsiella pneumoniae; test: Antimicrobial activity against CTX-M-59 producing Klebsiella pneumoniae with PFGE pulsotype G by Etest; format: functional; summary of the method: as §1
[8] = tested on: Klebsiella pneumoniae; test: Antimicrobial activity against CTX-M-2 producing Klebsiella pneumoniae with PFGE pulsotype H by Etest; format: functional; summary of the method: as §1
[9] = tested on: Klebsiella pneumoniae; test: Antimicrobial activity against CTX-M-2 producing Klebsiella pneumoniae with PFGE pulsotype I by Etest; format: functional
[10] = tested on: Klebsiella pneumoniae; test: Antimicrobial activity against CTX-M-2 producing Klebsiella pneumoniae with PFGE pulsotype J by Etest; format: functional
[11] = tested on: Escherichia coli; test: Antimicrobial activity against Escherichia coli str. K-12 substr. DH10B harboring plasmid CTX-M-2; format: functional; details: K-12 DH10B
Summary of the method: (§2)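 blaCTX-M PCR products were cut with XbaI/BamHI and cloned into pBC-SK(−), then electroporated into E. coli DH10B. Transformants were selected on LB agar with ampicillin 50 μg/ml and chloramphenicol 30 μg/ml, and sequences were confirmed. These clones were used for β-lactam MICs, with and without clavulanic acid.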

[12] = tested on: Escherichia coli; test: Antimicrobial activity against Escherichia coli str. K-12 substr. DH10B harboring plasmid CTX-M-59; format: functional; details: K-12 DH10B; summary of the method: as §2
[13] = tested on: Klebsiella pneumoniae; test: Antimicrobial activity against CTX-M-2 and TEM-1 producing Klebsiella pneumoniae transconjugants/transformants with PFGE pulsotype A by Etest; format: functional
Summary of the method: (§3)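 The recipient was E. coli XL1-Blue Rifr NAr. Plasmids moved by broth mating, with transconjugants selected on LB agar containing ampicillin, rifampin and nalidixic acid, each at 50 μg/ml. Where mating failed, alkaline-lysis plasmid extracts were electroporated and selected on ampicillin 50 μg/ml. β-lactam MICs were read by Etest, with and without clavulanic acid.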

[14] = tested on: Klebsiella pneumoniae; test: Antimicrobial activity against CTX-M-2 and TEM-1 producing Klebsiella pneumoniae transconjugants/transformants with PFGE pulsotype B by Etest; format: functional; summary of the method: as §3
[15] = tested on: Klebsiella pneumoniae; test: Antimicrobial activity against CTX-M-59 and TEM-1 producing Klebsiella pneumoniae transconjugants/transformants with PFGE pulsotype C by Etest; format: functional; summary of the method: as §3
[16] = tested on: Klebsiella pneumoniae; test: Antimicrobial activity against SHV-5 producing Klebsiella pneumoniae transconjugants/transformants with PFGE pulsotype D by Etest; format: functional; summary of the method: as §3
[17] = tested on: Klebsiella pneumoniae; test: Antimicrobial activity against CTX-M-59 and TEM-1 producing Klebsiella pneumoniae transconjugants/transformants with PFGE pulsotype E by Etest; format: functional; summary of the method: as §3
[18] = tested on: Klebsiella pneumoniae; test: Antimicrobial activity against CTX-M-2 and TEM-1 producing Klebsiella pneumoniae transconjugants/transformants with PFGE pulsotype F by Etest; format: functional; summary of the method: as §3
[19] = tested on: Klebsiella pneumoniae; test: Antimicrobial activity against CTX-M-59 and TEM-1 producing Klebsiella pneumoniae transconjugants/transformants with PFGE pulsotype G by Etest; format: functional; summary of the method: as §3
[20] = tested on: Klebsiella pneumoniae; test: Antimicrobial activity against CTX-M-2 and TEM-1 producing Klebsiella pneumoniae transconjugants/transformants with PFGE pulsotype H by Etest; format: functional; summary of the method: as §3
[21] = tested on: Klebsiella pneumoniae; test: Antimicrobial activity against CTX-M-2 and TEM-1 producing Klebsiella pneumoniae transconjugants/transformants with PFGE pulsotype I by Etest; format: functional; summary of the method: as §3
[22] = tested on: Klebsiella pneumoniae; test: Antimicrobial activity against CTX-M-2 and TEM-1 producing Klebsiella pneumoniae transconjugants/transformants with PFGE pulsotype J by Etest; format: functional; summary of the method: as §3
[23] = tested on: Escherichia coli; test: Antimicrobial activity against Escherichia coli str. K-12 substr. DH10B harboring plasmid CTX-M-2 in presence of clavulanic acid; format: functional; details: K-12 DH10B; summary of the method: as §2
[24] = tested on: Escherichia coli; test: Antimicrobial activity against Escherichia coli str. K-12 substr. DH10B harboring plasmid CTX-M-59 in presence of clavulanic acid; format: functional; details: K-12 DH10B; summary of the method: as §2
[25] = tested on: Klebsiella pneumoniae; test: Antimicrobial activity against CTX-M-2 and TEM-1 producing Klebsiella pneumoniae transconjugants/transformants with PFGE pulsotype B by Etest in presence of clavulanic acid; format: functional; summary of the method: as §3
[26] = tested on: Klebsiella pneumoniae; test: Antimicrobial activity against CTX-M-59 and TEM-1 producing Klebsiella pneumoniae transconjugants/transformants with PFGE pulsotype C by Etest in presence of clavulanic acid; format: functional; summary of the method: as §3
[27] = tested on: Klebsiella pneumoniae; test: Antimicrobial activity against SHV-5 producing Klebsiella pneumoniae transconjugants/transformants with PFGE pulsotype D by Etest in presence of clavulanic acid; format: functional; summary of the method: as §3
[28] = tested on: Klebsiella pneumoniae; test: Antimicrobial activity against CTX-M-59 and TEM-1 producing Klebsiella pneumoniae transconjugants/transformants with PFGE pulsotype E by Etest in presence of clavulanic acid; format: functional; summary of the method: as §3
[29] = tested on: Klebsiella pneumoniae; test: Antimicrobial activity against CTX-M-2 and TEM-1 producing Klebsiella pneumoniae transconjugants/transformants with PFGE pulsotype F by Etest in presence of clavulanic acid; format: functional; summary of the method: as §3
[30] = tested on: Klebsiella pneumoniae; test: Antimicrobial activity against CTX-M-59 and TEM-1 producing Klebsiella pneumoniae transconjugants/transformants with PFGE pulsotype G by Etest in presence of clavulanic acid; format: functional; summary of the method: as §3
[31] = tested on: Klebsiella pneumoniae; test: Antimicrobial activity against CTX-M-2 and TEM-1 producing Klebsiella pneumoniae transconjugants/transformants with PFGE pulsotype H by Etest in presence of clavulanic acid; format: functional
[32] = tested on: Klebsiella pneumoniae; test: Antimicrobial activity against CTX-M-2 and TEM-1 producing Klebsiella pneumoniae transconjugants/transformants with PFGE pulsotype I by Etest in presence of clavulanic acid; format: functional; summary of the method: as §3
[33] = tested on: Klebsiella pneumoniae; test: Antimicrobial activity against CTX-M-2 and TEM-1 producing Klebsiella pneumoniae transconjugants/transformants with PFGE pulsotype J by Etest in presence of clavulanic acid; format: functional; summary of the method: as §3
[34] = tested on: Klebsiella pneumoniae; test: Antimicrobial activity against CTX-M-2 producing Klebsiella pneumoniae with PFGE pulsotype A by Etest in presence of clavulanic acid; format: functional; summary of the method: as §1
[35] = tested on: Klebsiella pneumoniae; test: Antimicrobial activity against CTX-M-2 producing Klebsiella pneumoniae with PFGE pulsotype B by Etest in presence of clavulanic acid; format: functional; summary of the method: as §1
[36] = tested on: Klebsiella pneumoniae; test: Antimicrobial activity against CTX-M-59 producing Klebsiella pneumoniae with PFGE pulsotype C by Etest in presence of clavulanic acid; format: functional; summary of the method: as §1
[37] = tested on: Klebsiella pneumoniae; test: Antimicrobial activity against SHV-5 producing Klebsiella pneumoniae with PFGE pulsotype D by Etest in presence of clavulanic acid; format: functional
[38] = tested on: Klebsiella pneumoniae; test: Antimicrobial activity against CTX-M-59 producing Klebsiella pneumoniae with PFGE pulsotype E by Etest in presence of clavulanic acid; format: functional
Summary of the method: (§4)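 MICs were determined by Etest strips following the manufacturer's instructions, using cefotaxime and ceftazidime each combined with clavulanic acid. The test strains were clinical NICU outbreak isolates confirmed as ESBL producers by disk diffusion. Pulsotypes were assigned by XbaI PFGE using Tenover relatedness criteria. Cultures were routinely grown in LB broth at 37°C.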

[39] = tested on: Klebsiella pneumoniae; test: Antimicrobial activity against CTX-M-2 producing Klebsiella pneumoniae with PFGE pulsotype F by Etest in presence of clavulanic acid; format: functional; summary of the method: as §1
[40] = tested on: Klebsiella pneumoniae; test: Antimicrobial activity against CTX-M-59 producing Klebsiella pneumoniae with PFGE pulsotype G by Etest in presence of clavulanic acid; format: functional; summary of the method: as §4
[41] = tested on: Klebsiella pneumoniae; test: Antimicrobial activity against CTX-M-2 producing Klebsiella pneumoniae with PFGE pulsotype H by Etest in presence of clavulanic acid; format: functional
Summary of the method: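 Etest strips used per manufacturer's instructions to read MICs of cefotaxime and ceftazidime, each with clavulanic acid, on clinical NICU K. pneumoniae outbreak isolates. Isolates were typed by XbaI PFGE using Tenover criteria and routinely grown in LB broth at 37°C.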

[42] = tested on: Klebsiella pneumoniae; test: Antimicrobial activity against CTX-M-2 producing Klebsiella pneumoniae with PFGE pulsotype I by Etest in presence of clavulanic acid; format: functional; summary of the method: as §1
[43] = tested on: Klebsiella pneumoniae; test: Antimicrobial activity against CTX-M-2 producing Klebsiella pneumoniae with PFGE pulsotype J by Etest in presence of clavulanic acid; format: functional; summary of the method: as §1
[44] = tested on: Escherichia coli; test: Antimicrobial activity against CTX-M-2 and TEM-1 producing Escherichia coli transconjugants/transformants with PFGE pulsotype A by Etest in presence of clavulanic acid

Compound: C[C@@H](O)[C@H]1C(=O)N2C(C(=O)O)=C(S[C@@H]3CN[C@H](C(=O)Nc4cccc(C(=O)O)c4)C3)[C@H](C)[C@H]12
- MIC [1]: 1.5 µg/mL (≈ 3.15 µM)
- MIC [2]: 1 µg/mL (≈ 2.1 µM)
- MIC [3]: 1.5 µg/mL (≈ 3.15 µM)
- MIC [4]: 0.094 µg/mL (≈ 0.198 µM)
- MIC [5]: 1.5 µg/mL (≈ 3.15 µM)
- MIC [6]: 1.5 µg/mL (≈ 3.15 µM)
- MIC [7]: 1.5 µg/mL (≈ 3.15 µM)
- MIC [8]: 2 µg/mL (≈ 4.21 µM)
- MIC [9]: 1 µg/mL (≈ 2.1 µM)
- MIC [10]: 1.5 µg/mL (≈ 3.15 µM)
- MIC [11]: 0.016 µg/mL (≈ 0.0336 µM)
- MIC [12]: 0.016 µg/mL (≈ 0.0336 µM)
- MIC [13]: 0.125 µg/mL (≈ 0.263 µM)
- MIC [14]: 0.125 µg/mL (≈ 0.263 µM)
- MIC [15]: 0.064 µg/mL (≈ 0.135 µM)
- MIC [16]: 0.012 µg/mL (≈ 0.0252 µM)
- MIC [17]: 0.094 µg/mL (≈ 0.198 µM)
- MIC [18]: 0.125 µg/mL (≈ 0.263 µM)
- MIC [19]: 0.125 µg/mL (≈ 0.263 µM)
- MIC [20]: 0.094 µg/mL (≈ 0.198 µM)
- MIC [21]: 0.032 µg/mL (≈ 0.0673 µM)
- MIC [22]: 0.094 µg/mL (≈ 0.198 µM)

Compound: CO/N=C(\C(=O)N[C@@H]1C(=O)N2C(C(=O)O)=C(COC(C)=O)CS[C@H]12)c1csc(N)n1 [CEFOTAXIME]
- MIC [1]: > 256 µg/mL
- MIC [2]: > 256 µg/mL
- MIC [3]: > 256 µg/mL
- MIC [4]: 48 µg/mL (≈ 105 µM)
- MIC [5]: > 256 µg/mL
- MIC [6]: > 256 µg/mL
- MIC [7]: > 256 µg/mL
- MIC [8]: > 256 µg/mL
- MIC [9]: > 256 µg/mL
- MIC [10]: > 256 µg/mL
- MIC [11]: 128 µg/mL (≈ 281 µM)
- MIC [23]: 0.094 µg/mL
- MIC [12]: 96 µg/mL (≈ 211 µM)
- MIC [24]: 0.094 µg/mL
- MIC [16]: 12 µg/mL (≈ 26.3 µM)
- MIC [25]: 0.094 µg/mL
- MIC [26]: 0.19 µg/mL
- MIC [27]: 0.47 µg/mL
- MIC [28]: 0.25 µg/mL
- MIC [29]: 0.125 µg/mL
- MIC [30]: 0.19 µg/mL
- MIC [31]: 0.94 µg/mL
- MIC [32]: 0.125 µg/mL
- MIC [33]: 0.125 µg/mL
- MIC [34]: 0.094 µg/mL
- MIC [35]: 0.094 µg/mL
- MIC [36]: 0.094 µg/mL
- MIC [37]: 0.047 µg/mL
- MIC [38]: 0.125 µg/mL
- MIC [39]: 0.094 µg/mL
- MIC [40]: 0.5 µg/mL
- MIC [41]: 1 µg/mL
- MIC [42]: 0.094 µg/mL
- MIC [43]: 0.094 µg/mL
- MIC [44]: 0.094 µg/mL
